Entries after “also recorded” stand apart in the source; their conditions may differ. No end group written: not given here.
Assays:
[1] = test system: recombinant or affinity purified human VAP-1; assay: Surface plasmon resonance; assay type: binding
[2] = test system: VAP-1 negative knockout mice bearing melanoma xenografts; assay type: in vivo, mouse; details: KO 60 min; i.v.; ex vivo; mean ± SD, n = 2
Procedure, shortened: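 VAP-1 knockout mice received B16 melanoma cells in the neck area and were used 11 days later. 68Ga-DOTA-Siglec-9 peptide was given i.v. (7.8 ± 2.3 MBq, as stated for tumor-bearing mice). Blood, urine and organs were excised, weighed and gamma-counted. Uptake is given as SUV: tissue radioactivity concentration divided by injected radioactivity per body weight.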

[3] = test system: VAP-1 (wild type mice bearing melanoma xenografts); assay type: in vivo, mouse
Procedure, shortened: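 Wild-type mice received B16 melanoma cells in the neck area and were used 11 days later. 68Ga-DOTA-peptide was injected i.v., then dynamic PET ran 60 min (OSEM2D reconstruction). SUV is ROI radioactivity concentration divided by injected activity per body weight, corrected for tail residue. A separate group got 500-fold molar excess of unlabeled peptide co-injected. Blood, urine and organs were then excised, weighed and gamma-counted.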

VAP-1 in melanoma tumor = assay: Digital autoradiography of tumor cryosections; assay type: in vivo, mouse; details: i.v. 3.0 ± 0.4 MBq, 15 min
Procedure, shortened: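 B16 melanoma cells were inoculated abdominally, and mice were used 11 days later. Mice received 68Ga-labelled DOTA test peptide i.v. (3.0 ± 0.4 MBq) and were killed after 15 min. Tumour cryosections went to digital autoradiography as PSL/mm2. ROIs covered VAP-1-positive and VAP-1-negative areas, set by anti-mouse VAP-1 staining of adjacent sections. Background was subtracted and values normalised to muscle; four mice, mean ± SD.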

human VAP-1 (KOTG mice) = assay type: in vivo, human (transgene in mouse)
Procedure, shortened: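 Ear inflammation was induced with 4 drops of 5% (w/v) DNCB in acetone on the right ear, one day before imaging. Mice were VAP-1 KO, or KOTG (mouse VAP-1-deficient, with human VAP-1 on endothelium under the Tie-1 promoter). 68Ga-DOTA-peptide was given i.v. (KO 7.4 ± 1.8, KOTG 7.5 ± 3.0 MBq). Dynamic PET ran 30 min (OSEM2D), read as SUV, and was checked by ex vivo gamma counting of excised tissues.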

[4] = test system: site of inflammation (VAP-1); assay: PET imaging, rats with turpentine-induced sterile inflammation; assay type: in vivo, rat (Sprague-Dawley)
Procedure, shortened: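 Sprague-Dawley rats received turpentine oil s.c. in the upper neck, and 24 h later 68Ga-labelled DOTA test peptide i.v. (18.4 ± 3.1 MBq). A 60 min list-mode PET scan was reconstructed by OSEM3D, with blood sampled during imaging. ROIs covered inflammation, muscle, organs and bladder. SUV was ROI concentration divided by injected activity per body weight, corrected for tail residue. Excised organs were then gamma-counted as SUV; three animals.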

[5] = target: Vascular Adhesion Protein-1 (VAP-1), human, recombinant (human) (UniProt Q16853); assay: SPR
Sequence of UniProt Q16853 (Q16853 whole entry): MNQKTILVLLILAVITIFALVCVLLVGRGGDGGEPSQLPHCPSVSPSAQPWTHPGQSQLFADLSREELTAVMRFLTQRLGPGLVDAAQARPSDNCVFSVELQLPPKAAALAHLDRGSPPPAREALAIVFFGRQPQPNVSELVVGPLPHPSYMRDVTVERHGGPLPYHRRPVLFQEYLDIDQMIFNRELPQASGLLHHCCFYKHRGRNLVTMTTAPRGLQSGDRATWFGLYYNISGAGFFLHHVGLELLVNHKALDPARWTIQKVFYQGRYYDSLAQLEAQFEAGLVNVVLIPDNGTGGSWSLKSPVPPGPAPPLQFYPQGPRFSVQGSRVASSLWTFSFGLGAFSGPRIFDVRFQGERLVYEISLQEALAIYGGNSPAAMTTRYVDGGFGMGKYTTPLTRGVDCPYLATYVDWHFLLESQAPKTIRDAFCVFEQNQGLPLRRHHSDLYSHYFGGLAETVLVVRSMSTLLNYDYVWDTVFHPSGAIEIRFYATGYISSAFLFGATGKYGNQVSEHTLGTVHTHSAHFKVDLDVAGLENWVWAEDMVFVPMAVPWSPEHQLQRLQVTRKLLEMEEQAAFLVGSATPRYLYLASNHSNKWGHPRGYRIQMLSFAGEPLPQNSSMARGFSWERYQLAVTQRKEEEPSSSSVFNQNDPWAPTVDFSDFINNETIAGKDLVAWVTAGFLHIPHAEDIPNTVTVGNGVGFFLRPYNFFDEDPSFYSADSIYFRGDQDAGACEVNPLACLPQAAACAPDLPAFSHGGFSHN

[6] = test system: Siglec-9 expression on granulocytes; assay: Induction of Siglec-9 expression on granulocytes; assay type: cell-based, human; details: FMLP 0.5 and 5 μg/mL, FACS, MFI, n = 4; for Siglec-9 up-regulation on granulocytes, 2 h: TNF-α 10 and 200 U/mL, LPS 10 and 100 ng/mL
Procedure, shortened: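 Leukocytes from four healthy volunteers were prepared by red-cell lysis of whole blood. Treatments were FMLP (0.5 or 5 μg/mL, 5 min or 2 h), TNF-α (10 or 200 U/mL, 2 h) or LPS (10 or 100 ng/mL, 2 h); untreated cells were controls. Cells were stained with anti-Siglec-9 mAb (3G6 as control), then Alexa546 anti-mouse IgG. Granulocytes were gated by FITC-anti-CD66b and read by flow cytometry as MFI minus control-antibody MFI, mean ± SEM.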

[7] = test system: human granulocyte binding to inflamed synovial vessels; assay: Granulocyte binding to vessels in inflamed synovia; assay type: cell-based; details: TNF-α 200 U/mL, 2 h; granulocytes from three donors
Procedure, shortened: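 Percoll-purified granulocytes from three donors were incubated 2 h with TNF-α (200 U/mL) or left untreated. They were then pre-treated 30 min with anti-Siglec-9 or control antibodies. Cells were bound to frozen sections of inflamed human synovium under rotation for 30 min, then glutaraldehyde-fixed. Vessel-bound cells were counted and expressed as % of control-mAb binding (100%), mean ± SEM.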

mouse VAP-1 = assay: Adhesion of CHO-Siglec-E cells to CHO cells transfected with mouse VAP-1; assay type: cell-based; details: CHO-Siglec-E or mock; Supplemental Figure 1
Procedure, shortened: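 CHO cells expressing mouse VAP-1, or mock CHO, were grown to confluence in 96-well plates and blocked with PBS/1% BSA. CFSE-labelled CHO-Siglec-E cells (2 × 10^5) were added for 30 min at 37°C. After nine washes, adherence was read by fluorometer, and the wells were imaged by microscope.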

VAP-1 = details: tyrosine 471 of VAP-1 and Arg293 in Siglec-10; ref [6]; cited from earlier work
[8] = WT 60 min, i.v., ex vivo, mean ± SD, n = 3

CARLSLSWRGLTLCPS [wild type peptide]
binding to recombinant VAP-1 (SPR) ([1]; Biacore X, CM5 chip, immobilized VAP-1, wild type peptide at 0-400 μM): bound to recombinant VAP-1

CARLSLSWRGLTLCPSK [^68Ga-DOTA-peptide]
uptake in blood (SUV), KO [2]: 0.25 ± 0.01 standardized uptake values | uptake in kidney (SUV), KO [2]: 7.78 ± 1.47 standardized uptake values | uptake in liver (SUV), KO [2]: 0.97 ± 0.07 standardized uptake values | uptake in muscle (SUV), KO [2]: 0.04 ± 0.01 standardized uptake values | uptake in small intestine (SUV), KO [2]: 0.08 ± 0.01 standardized uptake values | uptake in tumour (SUV), KO [2]: 0.20 ± 0.02 standardized uptake values | uptake in kidney (SUV), WT [3, 8]: 5.10 ± 0.86 standardized uptake values | uptake in liver (SUV), WT [3, 8]: 1.82 ± 0.25 standardized uptake values | uptake in lung (SUV), WT [3, 8]: 0.69 ± 0.21 standardized uptake values | uptake in muscle (SUV), WT [3, 8]: 0.21 ± 0.07 standardized uptake values | uptake in small intestine (SUV), WT [3, 8]: 0.59 ± 0.16 standardized uptake values | uptake in tumour (SUV), WT [3, 8]: 0.56 ± 0.12 standardized uptake values | accumulation at tumor site (PET) ([3]; i.v. 7.8 ± 2.3 MBq, B16 melanoma, wild type mice): accumulated at the tumor site | distribution of radioactivity within tumor (VAP-1 in melanoma tumor): radioactivity concentrated in the periphery of the tumor | detection of inflammation in the mouse (PET) (human VAP-1 (KOTG mice); DNCB ear skin inflammation, Supplemental Figure 2): able to detect inflammation in the mouse | signals in many organs, KOTG vs KO mice (human VAP-1 (KOTG mice); i.v. 7.5 ± 3.0 MBq (KOTG), 7.4 ± 1.8 MBq (KO), Supplemental Table 2): detects human VAP-1 in many organs realized as higher signals than in KO mice | accumulation at sites of inflammation vs muscle (PET) ([4]; i.v. 18.4 ± 3.1 MBq, 5-10 min, 24 h after turpentine, rat): quickly and preferentially accumulated at the sites of inflammation (5-10 min) in comparison to the muscle; also recorded: clearly seen at the site of inflammation (I) but not in the surrounding muscle | elimination route ([4]; i.v., PET): eliminated rapidly via kidneys to the urinary bladder

cyclic Siglec-9-like peptide without Arg284 (P1_noArg284) (from UniProt Q9Y336 283-297)
percent reduction of binding against the wild type peptide [5]: 66%

cyclic Siglec-9-like peptide without Arg290 (P1_noArg290) (from UniProt Q9Y336 283-297)
percent reduction of binding against the wild type peptide [5]: 42%

formyl-methyl-leucine-phenylalanine [FMLP]
Siglec-9 up-regulation on granulocytes, 2 h [6]: further up-regulation was seen after 2 h; also recorded: roughly two-fold after 2 h | Siglec-9 up-regulation on granulocytes, 5 min ([6]; 5 min): slightly up-regulated Siglec-9 expression already after 5 min; also recorded: slight up-regulation was already seen after 5 min

lipopolysaccharide [LPS]
Siglec-9 up-regulation on granulocytes, 2 h [6]: significant up-regulation of Siglec-9 after 2 h

mutated Siglec-9 peptide: mutated Siglec-9 peptide, in which both arginines were mutated to alanines (CAALSLSWAGLTLCPS; also: cyclic peptide, ring type not given here)
binding to recombinant VAP-1 (SPR), double arginine mutant ([1]; both arginines mutated to alanines, data not shown): failed to bind recombinant VAP-1

tumor necrosis factor-α [TNF-α]
Siglec-9 up-regulation on granulocytes, 2 h [6]: significant up-regulation of Siglec-9 after 2 h | granulocyte binding to inflamed synovial vasculature after TNF-α [7]: significantly increased granulocyte binding to synovial vasculature

B1: Siglec-E: mouse molecule corresponding to human Siglec-9, expressed on CHO cells (protein)
chain: QNPQEVFTLNVERKVVVQEGLCVLVPCNFSYLKKRLTDWTDSDPVHGFWYREGTDRRKDSIVATNNPIRKAVKETRNRFFLLGDPWRNDCSLNIREIRKKDAGLYFFRLERGKTKYNYMWDKMTLVVTALTNTPQILLPETLEAGHPSNLTCSVPWDCGWTAPPIFSWTGTSVSFLSTNTTGSSVLTITPQPQDHGTNLTCQVTLPGTNVSTRMTIRLNVSYAPKNLTVTIYQGADSVSTILKNGSSLPISEGQSLRLICSTDSYPPANLSWSWDNLTLCPSKLSKPGLLELFPVHLKHGGVYTCQAQHALGSQHISLSLSPQSSATLSEMMMGTFVGSGVTALLFLSVCILLLAVRSYRRKPARPAVVAPHPDALKVSVSQNPLVESQADDSSEPLPSILEAAPSSTEEEIHYATLSFHEMKPMNLWGQQDTTTEYSEIKFPQRTAWP
adhesion of Siglec-E cells to mouse VAP-1 cells (mouse VAP-1): no VAP-1-Siglec-E mediated adhesion was detected

B2: Siglec-10: lymphocyte ligand for VAP-1 (protein, UniProt Q96LC7 17-697, looked up)
Sialic acid-binding Ig-like …: MDGRFWIRVQESVMVPEGLCISVPCSFSYPRQDWTGSTPAYGYWFKAVTETTKGAPVATNHQSREVEMSTRGRFQLTGDPAKGNCSLVIRDAQMQDESQYFFRVERGSYVRYNFMNDGFFLKVTALTQKPDVYIPETLEPGQPVTVICVFNWAFEECPPPSFSWTGAALSSQGTKPTTSHFSVLSFTPRPQDHNTDLTCHVDFSRKGVSAQRTVRLRVAYAPRDLVISISRDNTPALEPQPQGNVPYLEAQKGQFLRLLCAADSQPPATLSWVLQNRVLSSSHPWGPRPLGLELPGVKAGDSGRYTCRAENRLGSQQRALDLSVQYPPENLRVMVSQANRTVLENLGNGTSLPVLEGQSLCLVCVTHSSPPARLSWTQRGQVLSPSQPSDPGVLELPRVQVEHEGEFTCHARHPLGSQHVSLSLSVHYSPKLLGPSCSWEAEGLHCSCSSQASPAPSLRWWLGEELLEGNSSQDSFEVTPSSAGPWANSSLSLHGGLSSGLRLRCEAWNVHGAQSGSILQLPDKKGLISTAFSNGAFLGIGITALLFLCLALIIMKILPKRRTQTETPRPRFSRHSTILDYINVVPTAGPLAQKRNQKATPNSPRTPLPPGAPSPESKKNQKKQYQLPSFPEPKSSTQAPESQESQEELHYATLNFPGVRPRPEARMPKGTQADYAEVKFQ
dependence of Siglec-10/VAP-1 interaction on enzymatic activity (VAP-1): completely dependent on the enzymatic activity of VAP-1

From publication PMC3833035 (Blood, 2011)
